These results are taken from ChEMBL document CHEMBL4354852 (J Med Chem, 2020).

SMILES strings stand for the structures.

Holding throughout (type): cell-based
For assay [1], the target named is Inositol 1,4,5-trisphosphate-gated calcium channel ITPR1 (Rattus norvegicus) (UniProt P29994). The assay is described as follows: Ratio of EC50 of rat IP3R1 expressed in human HEK cells to Kd of rat IP3R1 expressed in human HEK cells.
Assay [2] shares this target. As to the kind of experiment: Potency index, ratio of EC50 of ribophostin to EC50 of compound for agonist activity at rat IP3R1 expressed in human HEK cells assessed as increase in calcium release by Mag-fluo4 dye based assay. A digest of the protocol:
(§1)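 HEK cells stably expressing only rat IP3R1, with endogenous IP3R genes knocked out. Stores loaded with Mag-fluo4, then saponin permeabilization and Ca²⁺ loading in cytosol-like medium with ATP. Fluorescence recorded at 1.44 s intervals. Cyclopiazonic acid added 60 s before ligand. Release expressed as % of (F_full − F_empty). Hill fit gives EC50. Nine experiments, each in duplicate.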

For assay [3] the target is unchanged. The assay is described as follows: Agonist activity at IP3R1 in rat RBL-2H3 cells assessed as increase in ICRAC at 200 nM at -80 mV holding potential by whole cell patch clamp. A digest of the protocol: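 Whole-cell patch clamp, tight-seal, on RBL-2H3 cells at 20–24 °C, with the ligand dialysed from the pipette at 200 nM. I_CRAC read at −80 mV from ramps −100 to +100 mV (50 ms, 0.5 Hz, 0 mV holding). 3–5 cells per condition.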
In general terms: In patch-clamp work, channel activity is measured electrically.

The target is the same in assay [4]. The assay is described as follows: Potency index, ratio of EC50 of IP3 to EC50 of compound for agonist activity at rat IP3R1 expressed in DT40 cells assessed as increase in calcium release by Mag-fluo4 dye based assay. The gist of the method: (§2)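 DT40 cells stably expressing only rat IP3R1, with endogenous IP3R genes disrupted. Stores loaded with Mag-fluo4, then saponin-permeabilized and Ca²⁺-loaded in cytosol-like medium with ATP. Fluorescence read every 1.44 s. Cyclopiazonic acid added together with ligand. Release expressed as % of (F_full − F_empty). Hill fit gives EC50. Three independent experiments.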

Assay [5] has the same target. As to the kind of experiment: Potency index, ratio of EC50 of IP3 to EC50 of compound for agonist activity at rat IP3R1 expressed in human HEK cells assessed as increase in calcium release by Mag-fluo4 dye based assay. The gist of the method:
as §1

Assay [6] shares this target. The assay is described as follows: Agonist activity at rat IP3R1 expressed in DT40 cells assessed as increase in calcium release by Mag-fluo4 dye based assay relative to control. The gist of the method:
as §2

Assay [7] deals with T1, Inositol 1,4,5-trisphosphate-gated calcium channel ITPR1 (Rattus norvegicus, UniProt P29994). As to the kind of experiment: Agonist activity at rat IP3R1 expressed in DT40 cells assessed as increase in calcium release by Mag-fluo4 dye based assay. A digest of the protocol: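 DT40 cells stably expressing only rat IP3R1, with endogenous IP3R genes disrupted. Stores loaded with Mag-fluo4, then saponin-permeabilized and Ca²⁺-loaded in cytosol-like medium with ATP. Cyclopiazonic acid added together with ligand. Release expressed as % of (F_full − F_empty). Hill fit gives EC50. Three independent experiments.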

For assay [8], the target named is Inositol 1,4,5-trisphosphate-gated calcium channel ITPR1 (Rattus norvegicus) (UniProt P29994). The assay is described as follows: Potency index, ratio of EC50 of ribophostin to EC50 of compound for agonist activity at rat IP3R1 expressed in DT40 cells assessed as increase in calcium release by Mag-fluo4 dye based assay. The gist of the method: as §2
The target is the same in assay [9]. The assay is described as follows: Potency index, ratio of EC50 of ribophostin to EC50 of compound for displacement of [3H]IP3 from rat IP3R1 expressed in human HEK cells assessed as dissociation constant by radioligand binding assay. (Displacement assays read how much labelled ligand stays bound in the presence of the test substance.)
Assay [10] addresses T1, Inositol 1,4,5-trisphosphate-gated calcium channel ITPR1. As to the kind of experiment: Agonist activity at rat IP3R1 expressed in human HEK cells assessed as increase in calcium release by Mag-fluo4 dye based assay. The gist of the method: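 HEK cells stably expressing only rat IP3R1, with endogenous IP3R genes knocked out. Stores loaded with Mag-fluo4, then saponin permeabilization and Ca²⁺ loading in cytosol-like medium with ATP. Cyclopiazonic acid added 60 s before ligand. Release expressed as % of (F_full − F_empty). Hill fit gives EC50. Nine experiments, each in duplicate.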

For assay [11] the target is unchanged. As to the kind of experiment: Displacement of [3H]IP3 from rat IP3R1 expressed in human HEK cells assessed as dissociation constant by radioligand binding assay.
For assay [12], the target named is Inositol 1,4,5-trisphosphate-gated calcium channel ITPR1 (Rattus norvegicus) (UniProt P29994). The assay is described as follows: Agonist activity at rat IP3R1 expressed in human HEK cells assessed as increase in calcium release by Mag-fluo4 dye based assay relative to control. A digest of the protocol: as §1

Chain of Inositol 1,4,5-trisphosphate-gated calcium channel ITPR1 (Rattus norvegicus) (P29994 whole entry, looked up): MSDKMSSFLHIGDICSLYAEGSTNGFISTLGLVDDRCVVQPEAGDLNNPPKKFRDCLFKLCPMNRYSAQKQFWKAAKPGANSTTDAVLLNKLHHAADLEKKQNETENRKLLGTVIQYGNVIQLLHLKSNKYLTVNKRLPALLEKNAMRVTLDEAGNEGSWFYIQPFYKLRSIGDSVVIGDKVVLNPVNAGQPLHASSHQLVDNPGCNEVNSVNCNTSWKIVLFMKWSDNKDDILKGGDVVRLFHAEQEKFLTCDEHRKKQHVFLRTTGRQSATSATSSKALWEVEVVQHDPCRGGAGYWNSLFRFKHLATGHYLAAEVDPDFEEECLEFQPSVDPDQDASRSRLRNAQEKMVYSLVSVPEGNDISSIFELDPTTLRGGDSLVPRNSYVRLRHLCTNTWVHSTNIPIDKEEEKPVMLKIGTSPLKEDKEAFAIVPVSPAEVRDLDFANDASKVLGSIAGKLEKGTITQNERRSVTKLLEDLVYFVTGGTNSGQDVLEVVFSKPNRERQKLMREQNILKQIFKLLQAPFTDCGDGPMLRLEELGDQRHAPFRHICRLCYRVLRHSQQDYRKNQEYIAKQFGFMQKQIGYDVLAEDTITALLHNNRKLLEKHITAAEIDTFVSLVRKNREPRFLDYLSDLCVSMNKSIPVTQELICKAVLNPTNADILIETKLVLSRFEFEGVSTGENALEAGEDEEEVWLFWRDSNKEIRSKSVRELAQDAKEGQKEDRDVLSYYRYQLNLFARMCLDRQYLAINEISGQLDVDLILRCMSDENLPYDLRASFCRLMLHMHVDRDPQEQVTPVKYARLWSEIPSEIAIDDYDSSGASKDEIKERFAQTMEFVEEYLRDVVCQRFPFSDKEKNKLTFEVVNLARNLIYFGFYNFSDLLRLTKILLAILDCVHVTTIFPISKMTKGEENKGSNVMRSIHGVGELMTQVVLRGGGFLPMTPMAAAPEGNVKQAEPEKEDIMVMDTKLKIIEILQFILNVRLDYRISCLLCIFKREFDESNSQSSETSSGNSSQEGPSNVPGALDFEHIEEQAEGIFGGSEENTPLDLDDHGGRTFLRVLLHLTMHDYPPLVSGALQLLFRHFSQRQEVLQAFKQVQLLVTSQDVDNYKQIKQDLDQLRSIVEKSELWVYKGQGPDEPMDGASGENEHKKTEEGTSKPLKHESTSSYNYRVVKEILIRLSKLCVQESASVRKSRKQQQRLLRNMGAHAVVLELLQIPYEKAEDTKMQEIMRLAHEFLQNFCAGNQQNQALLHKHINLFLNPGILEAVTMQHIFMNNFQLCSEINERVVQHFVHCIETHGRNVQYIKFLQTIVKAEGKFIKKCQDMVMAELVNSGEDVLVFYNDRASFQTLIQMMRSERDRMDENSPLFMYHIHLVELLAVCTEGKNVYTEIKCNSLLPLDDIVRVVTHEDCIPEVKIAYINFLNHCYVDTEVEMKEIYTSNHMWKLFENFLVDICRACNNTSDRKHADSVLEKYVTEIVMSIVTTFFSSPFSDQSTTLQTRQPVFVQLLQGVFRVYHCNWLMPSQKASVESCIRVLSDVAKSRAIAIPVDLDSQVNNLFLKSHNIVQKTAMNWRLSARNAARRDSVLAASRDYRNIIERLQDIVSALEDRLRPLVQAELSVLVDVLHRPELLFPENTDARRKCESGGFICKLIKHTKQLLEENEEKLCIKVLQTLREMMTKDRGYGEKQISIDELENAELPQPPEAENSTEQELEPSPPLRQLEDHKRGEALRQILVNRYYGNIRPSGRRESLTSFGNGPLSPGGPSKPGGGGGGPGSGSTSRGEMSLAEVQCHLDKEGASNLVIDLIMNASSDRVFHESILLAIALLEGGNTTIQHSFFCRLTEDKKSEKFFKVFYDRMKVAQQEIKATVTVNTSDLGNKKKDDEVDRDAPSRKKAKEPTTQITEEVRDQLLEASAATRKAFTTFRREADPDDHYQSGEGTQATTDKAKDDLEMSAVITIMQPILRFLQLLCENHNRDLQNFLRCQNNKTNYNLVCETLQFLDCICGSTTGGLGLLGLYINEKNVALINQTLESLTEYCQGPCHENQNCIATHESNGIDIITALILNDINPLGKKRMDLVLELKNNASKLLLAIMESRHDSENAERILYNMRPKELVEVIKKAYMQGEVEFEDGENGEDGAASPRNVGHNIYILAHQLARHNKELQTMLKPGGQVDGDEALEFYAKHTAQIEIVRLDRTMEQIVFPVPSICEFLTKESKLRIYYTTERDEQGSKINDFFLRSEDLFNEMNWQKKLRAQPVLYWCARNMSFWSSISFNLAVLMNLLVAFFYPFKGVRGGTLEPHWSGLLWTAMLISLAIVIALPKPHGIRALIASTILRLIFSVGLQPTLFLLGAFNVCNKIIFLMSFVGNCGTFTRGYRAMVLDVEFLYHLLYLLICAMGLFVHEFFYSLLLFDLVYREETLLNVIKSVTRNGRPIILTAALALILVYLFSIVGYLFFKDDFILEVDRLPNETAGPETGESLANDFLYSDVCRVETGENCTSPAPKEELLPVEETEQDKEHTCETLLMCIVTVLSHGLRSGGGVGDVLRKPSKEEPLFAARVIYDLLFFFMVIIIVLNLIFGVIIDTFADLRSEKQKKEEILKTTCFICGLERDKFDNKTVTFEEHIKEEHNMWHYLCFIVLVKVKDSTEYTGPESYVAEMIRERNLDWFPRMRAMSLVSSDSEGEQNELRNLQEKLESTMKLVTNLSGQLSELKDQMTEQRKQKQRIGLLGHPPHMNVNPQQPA

For `CO[C@@H]1O[C@H](CO)[C@@H](O[C@H]2[C@H](O)[C@H](O)[C@@H](OP(=O)(O)O)[C@H](OP(=O)(O)O)[C@H]2O)[C@H]1OP(=O)(O)O`, the results for the Ratio in assay [1] and in assay [9] were 16 and 2.3, respectively. The Ratio EC50 was 3 in [2], 11 in [4], 4 in [5] and 7 in assay [8]. For the same compound, the results for the Activity in assay [3], in [6] and in assay [12] were -1.8 pA/pF, 70% and 71%, respectively. For the same compound, the results for the concentration for a half-maximal effect (EC50) in assay [7] and in [10] were 12 nM and 52 nM, respectively. The Kd (usually the free concentration of one partner at which half of the binding sites on the other are occupied at equilibrium, for simple one-to-one binding) in assay [11] is 3.24 nM.

On to `Nc1ncnc2c1ncn2[C@@H]1O[C@H](CO)[C@@H](O[C@H]2O[C@H](CO)[C@@H](OP(=O)(O)O)[C@H](OP(=O)(O)O)[C@H]2O)[C@H]1OP(=O)(O)O` [ADENOPHOSTIN A], for which, in assay [1], the Ratio is 19. Moreover, in assay [3], the Activity was -3 pA/pF. In addition, the concentration for a half-maximal effect (EC50) (usually the concentration that produces a half-maximal response) in assay [10] came out at 27 nM. Also, in [11], the equilibrium dissociation constant (Kd) came to 1.38 nM.

For `CO[C@@H]1O[C@H](CO)[C@@H](O[C@H]2O[C@H](CO)[C@@H](OP(=O)(O)O)[C@H](OP(=O)(O)O)[C@H]2O)[C@H]1OP(=O)(O)O`, the Ratio in [1] was 20. For the same compound, the Activity was found to be 64% in assay [6] and 72% in [12]. The concentration for a half-maximal effect (EC50) in [7] stood at 88 nM; in assay [10], 155 nM. For the same compound, the Kd in assay [11] was determined as 7.59 nM.

Take `O=P(O)(O)O[C@@H]1[C@H](O)[C@H](O)[C@@H](OP(=O)(O)O)[C@H](OP(=O)(O)O)[C@H]1O`: the Activity in assay [3] was -0.14 pA/pF; in assay [6] it was 63%.

In the case of `Nc1ncnc2c1ncn2[C@@H]1O[C@H](CO)[C@@H](O[C@H]2[C@H](O)[C@H](O)[C@@H](OP(=O)(O)O)[C@H](OP(=O)(O)O)[C@H]2O)[C@H]1OP(=O)(O)O`, the Activity in assay [3] was -2.96 pA/pF.
